Data: ChEMBL document CHEMBL1240350, “In vitro activity of CEM-101 against Streptococcus pneumoniae and Streptococcus pyogenes with defined macrolide resistance mechanisms” (Antimicrob Agents Chemother, 2010)
Values after ≈ are worked out from the molar mass of the structure shown.

Tests used:
[1] = system: Streptococcus pneumoniae; assay: Antibacterial activity against penicillin-susceptible Streptococcus pneumoniae after overnight incubation by agar dilution method; assay type: functional
In short: (§1)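 Agar dilution on Mueller-Hinton agar supplemented with 5% sheep blood. Inoculum 10^4 CFU/spot, incubated overnight at 35°C in ambient air. Test strains were clinical pneumococcal isolates. S. pneumoniae ATCC 49619 was included as the quality control strain in each run. MIC range, MIC50 and MIC90 were reported for each susceptibility category.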

[2] = system: Streptococcus pneumoniae; assay: Antibacterial activity against quinolone-susceptible Streptococcus pneumoniae after overnight incubation by agar dilution method; assay type: functional; in short: as §1
[3] = system: Streptococcus pneumoniae; assay: Antibacterial activity against quinolone-resistant Streptococcus pneumoniae after overnight incubation by agar dilution method; assay type: functional; in short: as §1
[4] = system: Streptococcus pneumoniae; assay: Antibacterial activity against macrolide-resistant Streptococcus pneumoniae harboring mef(A) gene after overnight incubation by agar dilution method; assay type: functional
In short: (§2)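 Agar dilution MICs on Mueller-Hinton agar with 5% sheep blood. Inoculum 10^4 CFU/spot, incubated overnight at 35°C in ambient air. Clinical S. pneumoniae or group A streptococcal isolates; resistance genotypes (erm(B), erm(A), mef(A)/mef(E)) were assigned by PCR. S. pneumoniae ATCC 49619 served as QC strain in each run. Range, MIC50 and MIC90 reported per phenotype group.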

[5] = system: Streptococcus pyogenes; assay: Antibacterial activity against macrolide-susceptible Streptococcus pyogenes after overnight incubation by agar dilution method; assay type: functional
In short: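 Agar dilution on Mueller-Hinton agar supplemented with 5% sheep blood, inoculum 10^4 CFU/spot, read after overnight incubation at 35°C in ambient air. Clinical isolates with defined genotypes; S. pneumoniae ATCC 49619 quality control strain included in each run. MIC50/MIC90 are MICs inhibiting 50% and 90% of isolates.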

[6] = system: Streptococcus pyogenes; assay: Antibacterial activity against Streptococcus pyogenes harboring erm(B) gene after overnight incubation by agar dilution method; assay type: functional
In short: (§3)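 Clinical isolates collected 1998–2008, with macrolide-resistance genes confirmed by PCR. MICs by agar dilution on Mueller-Hinton agar with 5% sheep blood. Inoculum 10^4 CFU/spot, incubated overnight at 35°C in ambient air. S. pneumoniae ATCC 49619 was the quality-control strain in every run.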

[7] = system: Streptococcus pyogenes; assay: Antibacterial activity against Streptococcus pyogenes harboring mutation in L4 ribosomal protein after overnight incubation by agar dilution method; assay type: functional; in short: as §3
[8] = system: Streptococcus pyogenes; assay: Antibacterial activity against macrolide-resistant Streptococcus pyogenes harboring erm(A) gene after overnight incubation by agar dilution method; assay type: functional; in short: as §2
[9] = system: Streptococcus pneumoniae; assay: Antibacterial activity against macrolide-resistant Streptococcus pneumoniae 24 harboring erm(B) gene after 14 passages and 10 compound-free subculturing by retest method; assay type: functional; conditions: Streptococcus pneumoniae, 24; read-out: MIC
In short: (§4)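 Multistep selection by daily serial passage in subinhibitory drug concentrations. Medium was cation-adjusted Mueller-Hinton broth plus 5% lysed horse blood. Each day the next inoculum came from the tube 1–2 dilutions below the MIC whose turbidity matched the growth control, for up to 50 days. Clone MICs by CLSI macrodilution; identity to the parent confirmed by SmaI PFGE.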

[10] = system: Streptococcus pneumoniae; assay: Antibacterial activity against macrolide-resistant Streptococcus pneumoniae 3665 harboring mef(A) gene after 26 passages and 10 compound-free subculturing by retest method; assay type: functional
[11] = system: Streptococcus pneumoniae; assay: Antibacterial activity against macrolide-resistant Streptococcus pneumoniae 1076 harboring erm(B) and mef(A) gene after 18 passages and 10 compound-free subculturing by retest method; assay type: functional; in short: as §4
[12] = system: Streptococcus pneumoniae; assay: Antibacterial activity against macrolide-resistant Streptococcus pneumoniae 2686 harboring mutation in L4 ribosomal protein after 22 passages and 10 compound-free subculturing by retest method; assay type: functional
[13] = system: Streptococcus pneumoniae; assay: Antibacterial activity against macrolide-resistant Streptococcus pneumoniae 24 harboring erm(B) gene after overnight incubation by agar dilution method; assay type: functional
[14] = system: Streptococcus pneumoniae; assay: Antibacterial activity against macrolide-susceptible Streptococcus pneumoniae 7127 harboring S20N mutation in L4 ribosomal protein and A105V mutation in L22 ribosomal protein after 29 passages and 10 compound-free subculturing by retest method; assay type: functional
[15] = system: Streptococcus pneumoniae; assay: Antibacterial activity against macrolide-susceptible Streptococcus pneumoniae 7127 harboring S20N mutation in L4 ribosomal protein and A105V mutation in L22 ribosomal protein after 38 passages and 10 compound-free subculturing by retest method; assay type: functional
[16] = system: Streptococcus pneumoniae; assay: Antibacterial activity against macrolide-resistant Streptococcus pneumoniae 2686 harboring mutation in L4 ribosomal protein after overnight incubation by agar dilution method; assay type: functional
[17] = system: Streptococcus pyogenes; assay: Antibacterial activity against macrolide-susceptible Streptococcus pyogenes 2132 after overnight incubation by agar dilution method
[18] = system: Streptococcus pyogenes; assay: Antibacterial activity against macrolide-resistant Streptococcus pyogenes 2368 harboring erm(B) gene after overnight incubation by agar dilution method
[19] = system: Streptococcus pyogenes; assay: Antibacterial activity against macrolide-resistant Streptococcus pyogenes 2011 harboring mef(A) gene after overnight incubation by agar dilution method
[20] = system: Streptococcus pyogenes; assay: Antibacterial activity against macrolide-resistant Streptococcus pyogenes 2368 harboring erm(B) gene after 6 passages and 10 compound-free subculturing by retest method
[21] = system: Streptococcus pyogenes; assay: Antibacterial activity against macrolide-resistant Streptococcus pyogenes 2094 harboring erm(A) gene after 43 passages and 10 compound-free subculturing by retest method
[22] = system: Streptococcus pyogenes; assay: Antibacterial activity against macrolide-resistant Streptococcus pyogenes 2094 harboring erm(A) gene after 22 passages and 10 compound-free subculturing by retest method
[23] = system: Streptococcus pyogenes; assay: Antibacterial activity against macrolide-resistant Streptococcus pyogenes 237 harboring mutation in L4 ribosomal protein after overnight incubation by agar dilution method
[24] = system: Streptococcus pyogenes; assay: Antibacterial activity against macrolide-resistant Streptococcus pyogenes 237 harboring mutation in L4 ribosomal protein after 50 passages following overnight incubation by agar dilution method
[25] = system: Streptococcus pneumoniae; assay: Antibacterial activity against penicillin-resistant Streptococcus pneumoniae after overnight incubation by agar dilution method; assay type: functional; in short: as §1
[26] = system: Streptococcus pneumoniae; assay: Antibacterial activity against Streptococcus pneumoniae harboring erm(B) gene after overnight incubation by agar dilution method; assay type: functional; in short: as §3
[27] = system: Streptococcus pneumoniae; assay: Antibacterial activity against Streptococcus pneumoniae harboring erm(B) and mef(A) gene after overnight incubation by agar dilution method; assay type: functional; in short: as §3
[28] = system: Streptococcus pneumoniae; assay: Antibacterial activity against Streptococcus pneumoniae harboring mutation in L4 ribosomal protein after overnight incubation by agar dilution method; assay type: functional; in short: as §3
[29] = system: Streptococcus pneumoniae; assay: Antibacterial activity against macrolide-resistant Streptococcus pneumoniae harboring erm(B) and mef(A) gene after overnight incubation by agar dilution method; assay type: functional; in short: as §2
[30] = system: Streptococcus pyogenes; assay: Antibacterial activity against macrolide-susceptible Streptococcus pyogenes 2132 after 50 passages following overnight incubation by agar dilution method
[31] = system: Streptococcus pyogenes; assay: Antibacterial activity against macrolide-resistant Streptococcus pyogenes 2011 harboring mef(A) gene after 50 passages following overnight incubation by agar dilution method

CC[C@H]1OC(=O)[C@H](C)[C@@H](O[C@H]2C[C@@](C)(OC)[C@@H](O)[C@H](C)O2)[C@H](C)[C@@H](O[C@@H]2O[C@H](C)C[C@H](N(C)C)[C@H]2O)[C@](C)(O)C[C@@H](C)CN(C)[C@H](C)[C@@H](O)[C@]1(C)O [AZITHROMYCIN] was tested, and the MIC50 [1] was 4 µg/mL (≈ 5.34 µM), the MIC90 [1] was > 64 µg/mL and the MIC50 [2] was > 64 µg/mL. The MIC90 [2] was > 64 µg/mL, the MIC50 [3] was 0.125 µg/mL (≈ 0.167 µM) and the MIC50 [4] was 4 µg/mL (≈ 5.34 µM). For the same molecule, the MIC90 [4] was 8 µg/mL (≈ 10.7 µM), the MIC50 [5] was 0.125 µg/mL (≈ 0.167 µM) and the MIC90 [5] was 0.25 µg/mL (≈ 0.334 µM). For the same molecule, the MIC50 [6] was > 64 µg/mL, the MIC90 [6] was > 64 µg/mL and the MIC [7] was 2 µg/mL (≈ 2.67 µM). The MIC50 [8] was 16 µg/mL (≈ 21.4 µM), the MIC90 [8] was > 64 µg/mL and the MIC [9] was > 64 µg/mL. For the same molecule, the MIC [10] was 8 µg/mL (≈ 10.7 µM), the MIC [11] was > 64 µg/mL and the MIC [12] was > 64 µg/mL. For the same molecule, the MIC [13] was > 64 µg/mL, the MIC [14] was 1 µg/mL (≈ 1.34 µM) and the MIC [15] was 0.06 µg/mL (≈ 0.0801 µM). For the same molecule, the MIC [16] was > 64 µg/mL, the MIC [17] was 0.06 µg/mL (≈ 0.0801 µM) and the MIC [18] was > 64 µg/mL. The MIC [19] was 4 µg/mL (≈ 5.34 µM), the MIC [20] was > 64 µg/mL and the MIC [21] was 4 µg/mL (≈ 5.34 µM). For the same molecule, the MIC [22] was > 64 µg/mL, the MIC [23] was 4 µg/mL (≈ 5.34 µM) and the MIC [24] was 8 µg/mL (≈ 10.7 µM).

With CC[C@H]1OC(=O)[C@H](C)[C@@H](O[C@H]2C[C@@](C)(OC)[C@@H](O)[C@H](C)O2)[C@H](C)[C@@H](O[C@@H]2O[C@H](C)C[C@H](N(C)C)[C@H]2O)[C@](C)(OC)C[C@@H](C)C(=O)[C@H](C)[C@@H](O)[C@]1(C)O [CLARITHROMYCIN] the MIC50 [1] was 1 µg/mL (≈ 1.34 µM), the MIC90 [1] was > 64 µg/mL and the MIC50 [25] was 16 µg/mL (≈ 21.4 µM). For the same molecule, the MIC50 [26] was > 64 µg/mL, the MIC50 [27] was > 64 µg/mL and the MIC50 [28] was 16 µg/mL (≈ 21.4 µM). The MIC90 [28] was 32 µg/mL (≈ 42.8 µM), the MIC50 [2] was 16 µg/mL (≈ 21.4 µM) and the MIC90 [2] was > 64 µg/mL. The MIC50 [3] was 0.03 µg/mL (≈ 0.0401 µM), the MIC50 [4] was 2 µg/mL (≈ 2.67 µM) and the MIC90 [4] was 4 µg/mL (≈ 5.35 µM). The MIC50 [29] was > 64 µg/mL, the MIC50 [5] was 0.03 µg/mL (≈ 0.0401 µM) and the MIC90 [5] was 0.06 µg/mL (≈ 0.0802 µM). The MIC50 [6] was > 64 µg/mL, the MIC90 [6] was > 64 µg/mL and the MIC [7] was 1 µg/mL (≈ 1.34 µM). For the same molecule, the MIC50 [8] was 2 µg/mL (≈ 2.67 µM), the MIC90 [8] was > 64 µg/mL and the MIC [9] was > 64 µg/mL. The MIC [10] was 8 µg/mL (≈ 10.7 µM), the MIC [11] was > 64 µg/mL and the MIC [12] was 32 µg/mL (≈ 42.8 µM). For the same molecule, the MIC [13] was > 64 µg/mL, the MIC [14] was 0.5 µg/mL (≈ 0.668 µM) and the MIC [15] was 0.06 µg/mL (≈ 0.0802 µM). For the same molecule, the MIC [16] was 8 µg/mL (≈ 10.7 µM), the MIC [17] was 0.03 µg/mL (≈ 0.0401 µM) and the MIC [18] was > 64 µg/mL. The MIC [19] was 4 µg/mL (≈ 5.35 µM), the MIC [30] was 0.016 µg/mL (≈ 0.0214 µM) and the MIC [20] was > 64 µg/mL. For the same molecule, the MIC [21] was 8 µg/mL (≈ 10.7 µM), the MIC [22] was 8 µg/mL (≈ 10.7 µM) and the MIC [23] was 0.25 µg/mL (≈ 0.334 µM). It also gave an MIC [31] of 8 µg/mL (≈ 10.7 µM) and an MIC [24] of 1 µg/mL (≈ 1.34 µM).
